According to ChEMBL document CHEMBL1152370, “N-(4-Fluorobenzyl)-3-hydroxy-9,9-dimethyl-4-oxo-6,7,8,9-tetrahydro-4H-pyrazino[1,2-a]pyrimidine-2-carboxamides a novel class of potent HIV-1 integrase inhibitors” (Bioorg Med Chem Lett, 2009):

Assays:
[1] = molecular target: Human immunodeficiency virus type 1 integrase (Human immunodeficiency virus 1, UniProt Q7ZJM1); experiment: Inhibition of HIV1 recombinant integrase strand transfer activity treated after enzyme assembly and washing
[2] = tested on: Human immunodeficiency virus 1; experiment: Antiviral activity against HIV1 3B infected in human MT4 cells assessed as inhibition of viral spread in presence of 10% heat inactivated fetal bovine serum; type: functional; details: Human immunodeficiency virus 1, 3B, read-out: CIC95
Outline: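 Spread assay of HIV-1 IIIB infection in MT-4 human T-lymphoid cell culture with 10% heat-inactivated fetal bovine serum. The value is the 95% inhibitory concentration (CIC95) for blocking the spread of infection. SD was always ±10% of the value.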

[3] = tested on: Human immunodeficiency virus 1; experiment: Antiviral activity against HIV1 3B infected in human MT4 cells assessed as inhibition of viral spread in presence of 50% normal human serum; type: functional; details: Human immunodeficiency virus 1, 3B, read-out: CIC95
Outline: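 Spread assay of HIV-1 IIIB infection in MT-4 human T-lymphoid cell culture with 50% normal human serum. The value is the CIC95, the 95% inhibitory concentration for blocking the spread of infection. SD was always ±10% of the value.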

[4] = Plasma clearance in rat; type: ADME, organism-based
[5] = Bioavailability in rat; type: ADME, organism-based; details: in vivo

Chain of Human immunodeficiency virus type 1 integrase (Q7ZJM1 whole entry): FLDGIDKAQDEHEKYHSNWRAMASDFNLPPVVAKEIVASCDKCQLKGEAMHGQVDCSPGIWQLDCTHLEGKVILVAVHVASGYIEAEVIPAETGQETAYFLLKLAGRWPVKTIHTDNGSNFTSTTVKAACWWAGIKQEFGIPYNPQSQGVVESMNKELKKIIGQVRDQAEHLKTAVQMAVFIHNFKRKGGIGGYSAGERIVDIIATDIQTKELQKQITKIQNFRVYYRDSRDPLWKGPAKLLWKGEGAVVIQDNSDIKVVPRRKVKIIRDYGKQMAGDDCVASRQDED

| Structure (SMILES) | IC50 [1] | IC95 [2] | IC95 [3] | clearance [4] | bioavailability [5] |
| --- | --- | --- | --- | --- | --- |
| CC1(C)c2nc(C(=O)NCc3ccc(F)cc3)c(O)c(=O)n2CCN1CC(N)=O | 0.005 µM | 0.125 µM | 0.25 µM |  |  |
| CC1(C)c2nc(C(=O)NCc3ccc(F)cc3)c(O)c(=O)n2CCN1CCc1ccccn1 | 0.012 µM | 0.25 µM | 1 µM |  |  |
| CC1(C)c2nc(C(=O)NCc3ccc(F)cc3)c(O)c(=O)n2CCN1Cc1nnco1 | 0.021 µM | 0.015 µM | 0.062 µM |  |  |
| CC1(C)c2nc(C(=O)NCc3ccc(F)cc3)c(O)c(=O)n2CCN1CCN1CCOCC1 | 0.003 µM | 0.5 µM | 1 µM |  |  |
| Cn1cc(CN2CCn3c(nc(C(=O)NCc4ccc(F)cc4)c(O)c3=O)C2(C)C)nn1 | 0.002 µM | 0.031 µM | 0.062 µM |  |  |
| CC1(C)c2nc(C(=O)NCc3ccc(F)cc3)c(O)c(=O)n2CCN1Cc1ccccn1 | 0.009 µM | 0.031 µM | 0.125 µM |  |  |
| CNC(=O)CN1CCn2c(nc(C(=O)NCc3ccc(F)cc3)c(O)c2=O)C1(C)C | 0.021 µM | 0.062 µM | 0.125 µM |  |  |
| Cn1ccc(CN2CCn3c(nc(C(=O)NCc4ccc(F)cc4)c(O)c3=O)C2(C)C)n1 | 0.009 µM | 0.031 µM | 0.125 µM |  |  |
| CC1(C)c2nc(C(=O)NCc3ccc(F)cc3)c(O)c(=O)n2CCN1Cc1cn[nH]c1 | 0.007 µM | 0.062 µM | 1 µM |  |  |
| Cn1cnc(CN2CCn3c(nc(C(=O)NCc4ccc(F)cc4)c(O)c3=O)C2(C)C)n1 | 0.025 µM | 0.031 µM | 0.062 µM |  |  |
| Cn1nncc1CN1CCn2c(nc(C(=O)NCc3ccc(F)cc3)c(O)c2=O)C1(C)C | 0.006 µM | 0.015 µM | 0.125 µM |  |  |
| CC1(C)c2nc(C(=O)NCc3ccc(F)cc3)c(O)c(=O)n2CCN1Cc1ccn[nH]1 | 0.005 µM | 0.062 µM | 0.25 µM |  |  |
| CC1(C)c2nc(C(=O)NCc3ccc(F)cc3)c(O)c(=O)n2CCN1CC(=O)N1CCCC1 | 0.007 µM | 0.031 µM | 0.25 µM |  |  |
| Cc1nnc(C(=O)NC(C)(C)c2nc(C(=O)NCc3ccc(F)cc3)c(O)c(=O)n2C)o1 [RALTEGRAVIR POTASSIUM] |  | 0.019 µM | 0.031 µM |  |  |
| Cc1nc(CN2CCn3c(nc(C(=O)NCc4ccc(F)cc4)c(O)c3=O)C2(C)C)no1 | 0.006 µM | 0.015 µM | 0.062 µM |  |  |
| Cn1nccc1CN1CCn2c(nc(C(=O)NCc3ccc(F)cc3)c(O)c2=O)C1(C)C | 0.007 µM | 0.031 µM | 0.125 µM |  |  |
| CN(C)[C@@H]1CCCn2c1nc(C(=O)NCc1ccc(F)cc1)c(O)c2=O | 0.069 µM |  |  |  |  |
| Cn1nnc(CN2CCn3c(nc(C(=O)NCc4ccc(F)cc4)c(O)c3=O)C2(C)C)n1 | 0.006 µM | 0.007 µM | 0.031 µM |  |  |
| CN1Cn2c(nc(C(=O)NCc3ccc(F)cc3)c(O)c2=O)C1(C)C | 0.03 µM | 0.5 µM | 1 µM |  |  |
| CC1(C)c2nc(C(=O)NCc3ccc(F)cc3)c(O)c(=O)n2CCN1Cc1cscn1 | 0.009 µM | 0.015 µM | 0.125 µM |  |  |
| CCN(CC)CCN1CCn2c(nc(C(=O)NCc3ccc(F)cc3)c(O)c2=O)C1(C)C | 0.076 µM | 0.625 µM | 0.625 µM |  |  |
| CC1(C)c2nc(C(=O)NCc3ccc(F)cc3)c(O)c(=O)n2CCN1Cc1cnccn1 | 0.006 µM | 0.031 µM | 0.125 µM |  |  |
| Cc1noc(CN2CCn3c(nc(C(=O)NCc4ccc(F)cc4)c(O)c3=O)C2(C)C)n1 | 0.013 µM | 0.015 µM | 0.062 µM |  |  |
| CC1(C)NCCCn2c1nc(C(=O)NCc1ccc(F)cc1)c(O)c2=O | 0.02 µM | 0.5 µM | 0.25 µM |  |  |

| Structure (SMILES) | IC50 [1] | IC95 [2] | IC95 [3] | clearance [4] | bioavailability [5] |
| --- | --- | --- | --- | --- | --- |
| CN1CCN(C(=O)CN2CCn3c(nc(C(=O)NCc4ccc(F)cc4)c(O)c3=O)C2(C)C)CC1 | 0.021 µM | 0.062 µM | 0.125 µM |  |  |
| CC1(C)c2nc(C(=O)NCc3ccc(F)cc3)c(O)c(=O)n2CCN1Cc1nnn[nH]1 | 0.002 µM | 0.5 µM | 1 µM |  |  |
| CN(C)C(=O)C(=O)N1CCn2c(nc(C(=O)NCc3ccc(F)cc3)c(O)c2=O)C1(C)C | 0.006 µM | 1 µM |  |  |  |
| CC1(C)c2nc(C(=O)NCc3ccc(F)cc3)c(O)c(=O)n2CCN1Cc1cocn1 | 0.003 µM | 0.031 µM | 0.093 µM |  |  |
| Cn1nnnc1CN1CCn2c(nc(C(=O)NCc3ccc(F)cc3)c(O)c2=O)C1(C)C | 0.005 µM | 0.015 µM | 0.062 µM |  |  |
| CC1(C)NC(=O)Cn2c1nc(C(=O)NCc1ccc(F)cc1)c(O)c2=O | 0.005 µM | > 1 µM | > 1 µM |  |  |
| CN1CCn2c(nc(C(=O)NCc3ccc(F)cc3)c(O)c2=O)C1(C)C | 0.006 µM | 0.125 µM | 0.25 µM | 0.6 L/h/kg | 57% |
| CC1(C)NC(=O)n2c1nc(C(=O)NCc1ccc(F)cc1)c(O)c2=O | 0.032 µM | > 1 µM | > 1 µM |  |  |
| CC1(C)c2nc(C(=O)NCc3ccc(F)cc3)c(O)c(=O)n2CCN1CC(=O)O | 0.008 µM | 0.5 µM | 1 µM |  |  |
| Cc1nnc(CN2CCn3c(nc(C(=O)NCc4ccc(F)cc4)c(O)c3=O)C2(C)C)o1 | 0.005 µM | 0.007 µM | 0.062 µM |  |  |
| CN(C)CCN1CCn2c(nc(C(=O)NCc3ccc(F)cc3)c(O)c2=O)C1(C)C | 0.062 µM | 1.25 µM | 1.25 µM |  |  |
| CC1(C)c2nc(C(=O)NCc3ccc(F)cc3)c(O)c(=O)n2CCN1CC(=O)N1CCOCC1 | 0.007 µM | 0.062 µM | 0.25 µM |  |  |
| CN(C)C(=O)CN1CCn2c(nc(C(=O)NCc3ccc(F)cc3)c(O)c2=O)C1(C)C | 0.008 µM | 0.062 µM | 0.125 µM |  |  |
| CC1(C)NS(=O)(=O)Cn2c1nc(C(=O)NCc1ccc(F)cc1)c(O)c2=O | 0.007 µM | 5 µM | > 10 µM |  |  |
| CN(C)S(=O)(=O)N1CCn2c(nc(C(=O)NCc3ccc(F)cc3)c(O)c2=O)C1(C)C | 0.008 µM | 1 µM |  |  |  |
| CC1(C)NCCn2c1nc(C(=O)NCc1ccc(F)cc1)c(O)c2=O | 0.016 µM | 0.125 µM | 0.166 µM |  |  |
| CC1(C)c2nc(C(=O)NCc3ccc(F)cc3)c(O)c(=O)n2CCN1Cc1ccccc1 | 0.005 µM | 0.125 µM | 0.25 µM |  |  |
| CC(=O)N1CCn2c(nc(C(=O)NCc3ccc(F)cc3)c(O)c2=O)C1(C)C | 0.005 µM | 1 µM |  |  |  |
| CC1(C)c2nc(C(=O)NCc3ccc(F)cc3)c(O)c(=O)n2CCN1Cc1cnco1 | 0.004 µM | 0.031 µM | 0.125 µM |  |  |
| CC1(C)c2nc(C(=O)NCc3ccc(F)cc3)c(O)c(=O)n2CCN1S(C)(=O)=O | 0.01 µM | 1 µM |  |  |  |
| CC1(C)c2nc(C(=O)NCc3ccc(F)cc3)c(O)c(=O)n2CCN1Cc1cnn[nH]1 | 0.006 µM | 0.031 µM | 0.125 µM |  |  |
| Cc1cnc(CN2CCn3c(nc(C(=O)NCc4ccc(F)cc4)c(O)c3=O)C2(C)C)o1 | 0.008 µM | 0.015 µM | 0.062 µM |  |  |
| Cc1cc(CN2CCn3c(nc(C(=O)NCc4ccc(F)cc4)c(O)c3=O)C2(C)C)on1 | 0.062 µM | 0.031 µM | 0.125 µM |  |  |
| CCNC(=O)N1CCn2c(nc(C(=O)NCc3ccc(F)cc3)c(O)c2=O)C1(C)C | 0.015 µM | 0.5 µM |  |  |  |
